Reference: ChEMBL document CHEMBL1926614, “Substituted thiazoles V. synthesis and antitumor activity of novel thiazolo[2,3-b]quinazoline and pyrido[4,3-d]thiazolo[3,2-a]pyrimidine analogues” (2012)

Experiments:
Format in all cases: functional
[1] = system: CCRF-CEM; test: Growth inhibition of human CCRF-CEM cells at 10 uM after 48 hrs by coulter counting; conditions: read-out: GI
How it was run: (§1)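 Single-dose primary screen across the full NCI 60-cell-line panel. Stocks were made in DMSO and diluted in PBS to a final DMSO below 1%. Cultures at 6 × 10⁴ cells/ml were run in duplicate wells alongside PBS/DMSO vehicle controls at 37 °C in humidified 5% CO₂. Data were expressed as percent growth of treated cells.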

[2] = system: RPMI-8226; test: Growth inhibition of human RPMI8226 cells at 10 uM after 48 hrs by coulter counting; conditions: RPMI-8226, 48 h, read-out: GI; how it was run: as §1
[3] = system: U-251; test: Growth inhibition of human U251 cells at 10 uM after 48 hrs by coulter counting; conditions: U-251, 48 h, read-out: GI
How it was run: (§2)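 Single-dose screen in the NCI 60 human tumor cell line panel (nine subpanels). Compounds dissolved in DMSO and diluted in phosphate buffered saline, keeping final DMSO below 1%. Added in duplicate wells to cells at 6 × 10⁴ cells/ml. Controls held PBS and DMSO at matching dilutions. Incubated at 37 °C, humidified, 5% CO₂. Reported as percent growth of treated cells.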

[4] = system: EKVX; test: Growth inhibition of human EKVX cells at 10 uM after 48 hrs by coulter counting; conditions: read-out: GI; how it was run: as §1
[5] = system: SK-MEL-2; test: Growth inhibition of human SK-MEL-2 cells at 10 uM after 48 hrs by coulter counting; conditions: SK-MEL-2, 48 h, read-out: GI; how it was run: as §1
[6] = system: NCI-H226; test: Growth inhibition of human NCI-H226 cells at 10 uM after 48 hrs by coulter counting; conditions: NCI-H226, 48 h, read-out: GI; how it was run: as §1
[7] = system: HCT-15; test: Growth inhibition of human HCT15 cells at 10 uM after 48 hrs by coulter counting; conditions: HCT-15, 48 h, read-out: GI; how it was run: as §1
[8] = system: NCI-H522; test: Growth inhibition of human NCI-H522 cells at 10 uM after 48 hrs by coulter counting; conditions: NCI-H522, 48 h, read-out: GI; how it was run: as §1
[9] = system: HOP-62; test: Growth inhibition of human HOP62 cells at 10 uM after 48 hrs by coulter counting; conditions: HOP-62, 48 h, read-out: GI; how it was run: as §1
[10] = system: MOLT-4; test: Growth inhibition of human MOLT4 cells at 10 uM after 48 hrs by coulter counting; conditions: MOLT-4, 48 h, read-out: GI; how it was run: as §1
[11] = system: DU-145; test: Growth inhibition of human DU145 cells at 10 uM after 48 hrs by coulter counting; conditions: DU-145, 48 h, read-out: GI; how it was run: as §1
[12] = system: BT-549; test: Growth inhibition of human BT549 cells at 10 uM after 48 hrs by coulter counting; conditions: BT-549, 48 h, read-out: GI; how it was run: as §1
[13] = system: UACC-257; test: Growth inhibition of human UACC257 cells at 10 uM after 48 hrs by coulter counting; conditions: UACC-257, 48 h, read-out: GI; how it was run: as §2
[14] = system: UO-31; test: Growth inhibition of human UO31 cells at 10 uM after 48 hrs by coulter counting; conditions: UO-31, 48 h, read-out: GI; how it was run: as §2
[15] = system: M14; test: Growth inhibition of human M14 cells at 10 uM after 48 hrs by coulter counting; conditions: M14, 48 h, read-out: GI; how it was run: as §1
[16] = system: MCF7; test: Growth inhibition of human MCF7 cells at 10 uM after 48 hrs by coulter counting; conditions: MCF7, 48 h, read-out: GI; how it was run: as §1
[17] = system: SK-MEL-5; test: Growth inhibition of human SK-MEL-5 cells at 10 uM after 48 hrs by coulter counting; conditions: SK-MEL-5, 48 h, read-out: GI; how it was run: as §1
[18] = system: TK-10; test: Growth inhibition of human TK10 cells at 10 uM after 48 hrs by coulter counting; conditions: TK-10, 48 h, read-out: GI; how it was run: as §2
[19] = system: KM12; test: Growth inhibition of human KM12 cells at 10 uM after 48 hrs by coulter counting; conditions: KM12, 48 h, read-out: GI; how it was run: as §1
[20] = system: HL-60(TB); test: Growth inhibition of human HL-60(TB) cells at 10 uM after 48 hrs by coulter counting; conditions: HL-60, 48 h, read-out: GI
How it was run: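 Test compound was dissolved in DMSO and diluted in phosphate-buffered saline to a final DMSO level below 1%. Dilutions were plated in duplicate with cell culture at 6 × 10⁴ cells/ml. Vehicle controls held PBS and DMSO at matching dilutions. Incubation was at 37 °C, humidified, under 5% CO₂. Data were reported as percent growth of treated cells.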

[21] = system: CAKI-1; test: Growth inhibition of human Caki1 cells at 10 uM after 48 hrs by coulter counting; conditions: CAKI-1, 48 h, read-out: GI; how it was run: as §1
[22] = system: OVCAR-8; test: Growth inhibition of human OVCAR8 cells at 10 uM after 48 hrs by coulter counting; conditions: OVCAR-8, 48 h, read-out: GI; how it was run: as §1
[23] = system: SNB-75; test: Growth inhibition of human SNB75 cells at 10 uM after 48 hrs by coulter counting; conditions: SNB-75, 48 h, read-out: GI; how it was run: as §1
[24] = system: A549; test: Growth inhibition of human A549 cells at 10 uM after 48 hrs by coulter counting; conditions: A549, 48 h, read-out: GI; how it was run: as §1
[25] = system: A498; test: Growth inhibition of human A498 cells at 10 uM after 48 hrs by coulter counting; conditions: A498, 48 h, read-out: GI; how it was run: as §1
[26] = system: SF-295; test: Growth inhibition of human SF295 cells at 10 uM after 48 hrs by coulter counting; conditions: SF-295, 48 h, read-out: GI; how it was run: as §1
[27] = system: NCI-H460; test: Growth inhibition of human NCI-H460 cells at 10 uM after 48 hrs by coulter counting; conditions: NCI-H460, 48 h, read-out: GI; how it was run: as §1
[28] = system: 786-0; test: Growth inhibition of human 786-0 cells at 10 uM after 48 hrs by coulter counting; conditions: 786-0, 48 h, read-out: GI; how it was run: as §1
[29] = system: NCI-H23; test: Growth inhibition of human NCI-H23 cells at 10 uM after 48 hrs by coulter counting; conditions: NCI-H23, 48 h, read-out: GI; how it was run: as §1
[30] = system: NCI/ADR-RES; test: Growth inhibition of human NCI/ADR-RES cells at 10 uM after 48 hrs by coulter counting; conditions: read-out: GI; how it was run: as §1
[31] = system: K562; test: Growth inhibition of human K562 cells at 10 uM after 48 hrs by coulter counting; conditions: K562, 48 h, read-out: GI; how it was run: as §1
[32] = system: HT-29; test: Growth inhibition of human HT-29 cells at 10 uM after 48 hrs by coulter counting; conditions: HT-29, 48 h, read-out: GI; how it was run: as §1
[33] = system: SN12C; test: Growth inhibition of human SN12C cells at 10 uM after 48 hrs by coulter counting; conditions: read-out: GI; how it was run: as §1
[34] = system: LOX IMVI; test: Growth inhibition of human LOXIMVI cells at 10 uM after 48 hrs by coulter counting; conditions: read-out: GI; how it was run: as §1
[35] = system: SF-268; test: Growth inhibition of human SF268 cells at 10 uM after 48 hrs by coulter counting; conditions: SF-268, 48 h, read-out: GI; how it was run: as §1
[36] = system: SK-MEL-28; test: Growth inhibition of human SK-MEL-28 cells at 10 uM after 48 hrs by coulter counting; conditions: SK-MEL-28, 48 h, read-out: GI; how it was run: as §1
[37] = system: UACC-62; test: Growth inhibition of human UACC62 cells at 10 uM after 48 hrs by coulter counting; conditions: UACC-62, 48 h, read-out: GI; how it was run: as §2
[38] = system: T47D; test: Growth inhibition of human T47D cells at 10 uM after 48 hrs by coulter counting; conditions: read-out: GI; how it was run: as §2
[39] = system: SNB-19; test: Growth inhibition of human SNB19 cells at 10 uM after 48 hrs by coulter counting; conditions: SNB-19, 48 h, read-out: GI; how it was run: as §1
[40] = system: HCT-116; test: Growth inhibition of human HCT116 cells at 10 uM after 48 hrs by coulter counting; conditions: HCT-116, 48 h, read-out: GI; how it was run: as §1
[41] = system: ACHN; test: Growth inhibition of human ACHN cells at 10 uM after 48 hrs by coulter counting; conditions: read-out: GI; how it was run: as §1
[42] = Growth inhibition of human NCI-322M cells at 10 uM after 48 hrs by coulter counting; conditions: read-out: GI; how it was run: as §1
[43] = system: MDA-MB-435; test: Growth inhibition of human MDA-MB-435 cells at 10 uM after 48 hrs by coulter counting; conditions: MDA-MB-435, 48 h, read-out: GI; how it was run: as §1

Question: Which inhibition of growth at 10 µM [1] does the source give for `CCN1CC2=C(N=C3SC=CN3C2c2cccs2)/C(=C/c2cccs2)C1` (stereo not drawn) here?
Answer: > 10%

Question: What about the inhibition of growth at 10 µM [2] of the same compound?
Answer: > 10%

Question: And the inhibition of growth at 10 µM [3]?
Answer: > 10%

Question: And the inhibition of growth at 10 µM [4]?
Answer: > 10%

Question: What about the inhibition of growth at 10 µM [5] of the same compound?
Answer: > 10%

Question: And the inhibition of growth at 10 µM [6]?
Answer: > 10%

Question: And the inhibition of growth at 10 µM [7]?
Answer: > 10%

Question: And the inhibition of growth at 10 µM [8]?
Answer: > 10%

Question: And the inhibition of growth at 10 µM [9]?
Answer: > 10%

Question: And the inhibition of growth at 10 µM [10]?
Answer: > 10%

Question: And the inhibition of growth at 10 µM [11]?
Answer: > 10%

Question: What about the inhibition of growth at 10 µM [12] of the same compound?
Answer: > 10%

Question: What about the inhibition of growth at 10 µM [13] of the same compound?
Answer: > 10%

Question: What about the inhibition of growth at 10 µM [14] of the same compound?
Answer: 26.2%

Question: And the inhibition of growth at 10 µM [15]?
Answer: > 10%

Question: What about the inhibition of growth at 10 µM [16] of the same compound?
Answer: > 10%

Question: And the inhibition of growth at 10 µM [17]?
Answer: > 10%

Question: And the inhibition of growth at 10 µM [18]?
Answer: > 10%

Question: And the inhibition of growth at 10 µM [19]?
Answer: > 10%

Question: And the inhibition of growth at 10 µM [20]?
Answer: > 10%

Question: What about the inhibition of growth at 10 µM [21] of the same compound?
Answer: > 10%

Question: And the inhibition of growth at 10 µM [22]?
Answer: > 10%

Question: And the inhibition of growth at 10 µM [23]?
Answer: 14.2%

Question: And the inhibition of growth at 10 µM [24]?
Answer: > 10%

Question: What about the inhibition of growth at 10 µM [25] of the same compound?
Answer: 21.6%

Question: What about the inhibition of growth at 10 µM [26] of the same compound?
Answer: > 10%

Question: What about the inhibition of growth at 10 µM [27] of the same compound?
Answer: > 10%

Question: What about the inhibition of growth at 10 µM [28] of the same compound?
Answer: > 10%

Question: And the inhibition of growth at 10 µM [29]?
Answer: > 10%

Question: And the inhibition of growth at 10 µM [30]?
Answer: > 10%

Question: What about the inhibition of growth at 10 µM [31] of the same compound?
Answer: > 10%

Question: And the inhibition of growth at 10 µM [32]?
Answer: > 10%

Question: What about the inhibition of growth at 10 µM [33] of the same compound?
Answer: > 10%

Question: And the inhibition of growth at 10 µM [34]?
Answer: > 10%

Question: What about the inhibition of growth at 10 µM [35] of the same compound?
Answer: > 10%

Question: And the inhibition of growth at 10 µM [36]?
Answer: > 10%

Question: And the inhibition of growth at 10 µM [37]?
Answer: > 10%

Question: And the inhibition of growth at 10 µM [38]?
Answer: 11.4%

Question: And the inhibition of growth at 10 µM [39]?
Answer: > 10%

Question: And the inhibition of growth at 10 µM [40]?
Answer: > 10%

Question: And the inhibition of growth at 10 µM [41]?
Answer: > 10%

Question: And the inhibition of growth at 10 µM [42]?
Answer: > 10%

Question: What about the inhibition of growth at 10 µM [43] of the same compound?
Answer: > 10%
